From ChEMBL document CHEMBL4402567, “Structure-Activity Relationship Studies on Diversified Salicylamide Derivatives as Potent Inhibitors of Human Adenovirus Infection” (J Med Chem, 2020)

Assays:
[1] = test system: Human adenovirus 5; assay: Antiviral activity against Human adenovirus 5 infected in 293beta5 cells assessed as inhibition of plaque formation incubated for 7 days by GFP reporter gene assay; format: functional, organism-based; details: Human mastadenovirus C, 293beta5, 168 h
Procedure, shortened: (§1)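 HAdV5-GFP plaque assay in 293β5 cells at low MOI. Inhibition is expressed as percent of the infected control, with single-dose screening at 10 μM. Compounds giving >90% inhibition went on to IC50 determination. Values are means ± SD of triplicate samples from three independent experiments.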

[2] = test system: Human adenovirus 5; assay: Antiviral activity against Human adenovirus 5 infected in 293beta5 cells assessed as inhibition of plaque formation at 10 uM incubated for 7 days by GFP reporter gene assay relative to control; format: functional; details: Human mastadenovirus C, 293beta5, 168 h; procedure, shortened: as §1
[3] = Selectivity index, ratio of CC50 for cytotoxicity against human A549 cells to IC50 for antiviral activity against Human adenovirus 5 infected in 293beta5 cells assessed as inhibition of plaque formation after 7 days; format: toxicity, cell-based; details: read-out: Ratio CC50/IC50
[4] = Cytotoxicity against human A549 cells assessed as reduction in cell viability after 48 hrs by alamar blue assay; format: cell-based
[5] = test system: Human adenovirus 5; assay: Antiviral activity against Human adenovirus 5 infected in human A549 cells assessed as inhibition of viral DNA replication by measuring number of viral DNA copies at 50 uM after 24 hrs by RT-qPCR analysis (reference value: 100 +/- 1.55%); format: functional; set-up: scale not given: the % may be the effect or the level left
[6] = test system: Human adenovirus 5; assay: Antiviral activity against Human adenovirus 5 infected in human A549 cells assessed as inhibition of viral entry after 48 hrs by GFP reporter gene based assay; format: functional, organism-based; details: Human mastadenovirus C, A549, 48 h
Procedure, shortened: (§2)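 Entry assay in A549 epithelial cells infected with HAdV5-GFP at high MOI, with compound present throughout and 48 h incubation. GFP expression is the read-out.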

[7] = test system: Human adenovirus 5; assay: Antiviral activity against Human adenovirus 5 infected in human A549 cells assessed as fold reduction in virus yield at 50 uM after 48 hrs endpoint dilution method relative to control; format: functional
[8] = test system: Human adenovirus 5; assay: Antiviral activity against Human adenovirus 5 infected in human A549 cells assessed as inhibition of viral entry at 50 uM after 48 hrs by GFP reporter gene based assay relative to control; format: functional; details: Human mastadenovirus C, A549, 48 h; procedure, shortened: as §2
[9] = test system: Human adenovirus 5; assay: Antiviral activity against Human adenovirus 5 infected in human A549 cells asssessed as inhibition of viral entry by measuring nuclear-associated viral genome level at 50 uM after 45 mins by RT-PCR analysis (reference value: 100.24 +/- 2.77%); format: functional; set-up: scale not given: the % may be the effect or the level left
Procedure, shortened: (§3)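 Nuclear HAdV genome levels in treated cells were quantified at 45 min post-infection and compared with DMSO-treated cells. […] Bars are means ± SD of triplicate samples.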

[10] = test system: Human adenovirus 5; assay: Antiviral activity against Human adenovirus 5 infected in 293beta5 cells assessed as inhibition of viral replication at 10 uM measured immediately post infection by GFP reporter gene assay relative to control; format: functional; details: Human mastadenovirus C
[11] = test system: Human adenovirus 5; assay: Antiviral activity against Human adenovirus 5 infected in human A549 cells assessed as inhibition of viral DNA replication by measuring number of viral DNA copies at 5 uM after 24 hrs by RT-qPCR analysis (reference value: 100 +/- 1.55%); format: functional; set-up: scale not given: the % may be the effect or the level left
[12] = test system: Human adenovirus 5; assay: Antiviral activity against Human adenovirus 5 infected in human A549 cells assessed as inhibition of viral DNA replication at 5 uM after 24 hrs by RT-qPCR analysis relative to control; format: functional; details: Human mastadenovirus C, A549, 24 h
[13] = test system: Human adenovirus 5; assay: Antiviral activity against Human adenovirus 5 infected in 293beta5 cells assessed as inhibition of viral infection at 5 uM measured after 2 hrs post infection by gene assay relative to control; format: functional; details: Human mastadenovirus C, 293beta5, 2 h
[14] = test system: Human adenovirus 5; assay: Antiviral activity against Human adenovirus 5 infected in human A549 cells assessed as fold reduction in virus yield at 5 uM after 48 hrs endpoint dilution method relative to control; format: functional
[15] = test system: Human adenovirus 5; assay: Antiviral activity against Human adenovirus 5 infected in 293beta5 cells assessed as inhibition of viral infection at 5 uM preincubated for 60 mins followed by viral infection by GFP reporter gene assay relative to control; format: functional; details: Human mastadenovirus C
[16] = test system: Human adenovirus 5; assay: Antiviral activity against Human adenovirus 5 infected in human A549 cells asssessed as inhibition of viral entry by measuring nuclear-associated viral genome level at 5 uM after 45 mins by RT-PCR analysis (reference value: 100.24 +/- 2.77%); format: functional; set-up: scale not given: the % may be the effect or the level left; procedure, shortened: as §3

SMILES	IC50 [1] [nM]	inhibition at 10 µM [2] [%]	selectivity ratio at 168 h [3]	CC50 at 48 h [4] [µM]	further results
CC(C)[C@H](NC(=O)c1cc(Cl)ccc1O)C(=O)Nc1cc(F)cc(C(F)(F)F)c1	660	–	65.2	43	–
O=C(Nc1cc(C(F)(F)F)cc(C(F)(F)F)c1)c1cc(Cl)ccc1O [IMD-0354]	60	100	68.3	4.1	–
O=C(NCc1ccc([N+](=O)[O-])cc1Cl)c1cc(Cl)ccc1O	1400	100	36.7	51.4	–
CC(C)[C@H](NC(=O)c1cc(Cl)ccc1O)C(=O)Nc1cc(C(F)(F)F)cc(C(F)(F)F)c1	400	–	77.4	30.9	–
O=C(Nc1cc(F)cc(C(F)(F)F)c1)c1cc(Cl)ccc1O	180	100	667	120	Activity [5]: 82.41%; IC50 [6]: 2230 nM; fold change (FC) [7]: 989; inhibition at 50 µM [8]: 100%; Activity [9]: 66.96%; inhibition at 10 µM [10]: < 50%
O=C(NCc1ccc(C(F)(F)F)cc1F)c1cc(Cl)ccc1O	1320	–	34.6	45.6	–
O=C(NCc1ccc(F)cc1Cl)c1cc(Cl)ccc1O	2560	–	12.1	30.9	–
O=C(Nc1ccc(F)c(F)c1)c1cc(Cl)ccc1O	270	100	29.6	8	–
Cc1ccc(O)c(C(=O)Nc2cc(F)cc(C(F)(F)F)c2)c1	650	–	23.3	15.2	–
Cc1ccc(CNC(=O)c2cc(Cl)ccc2O)cc1	8120	–	10.8	87.7	–
O=C(NCc1ccc(C(F)(F)F)c(F)c1)c1cc(Cl)ccc1O	1400	–	15.9	22.3	–
O=C(N[C@@H](Cc1ccccc1)C(=O)Nc1ccc([N+](=O)[O-])cc1Cl)c1cc(Cl)ccc1O	7000	100	–	15.2	–
CC[C@@H](C)[C@H](NC(=O)c1cc(Cl)ccc1O)C(=O)Nc1ccc([N+](=O)[O-])cc1Cl	160	–	128	20.2	Activity [11]: 2.33%; inhibition at 5 µM [12]: > 90%; IC50 [6]: 2500 nM; inhibition at 5 µM [13]: > 50%; fold change (FC) [14]: 10; inhibition at 5 µM [15]: > 50%; Activity [16]: 0.54%
O=C(Nc1cc(F)cc(C(F)(F)F)c1)c1ccccc1O	1070	–	15.2	16.3	–
CC(C)[C@H](NC(=O)c1cc(Cl)ccc1O)C(=O)Nc1ccc([N+](=O)[O-])cc1Cl	450	100	444	200	Activity [5]: 60.09%; IC50 [6]: 11200 nM; fold change (FC) [7]: 213; Activity [9]: 91.82%; inhibition at 10 µM [10]: < 50%
O=C(Nc1cc(F)cc(C(F)(F)F)c1)c1ccc(Cl)cc1O	110	–	187	20.6	Activity [11]: 68.17%; IC50 [6]: 260 nM; inhibition at 5 µM [13]: > 50%; fold change (FC) [14]: 385; inhibition at 50 µM [8]: 100%; inhibition at 5 µM [15]: > 50%; Activity [16]: 54.74%
O=C(CNC(=O)c1cc(Cl)ccc1O)Nc1ccc([N+](=O)[O-])cc1Cl	2430	100	53.2	129	–
C[C@@H](NC(=O)c1cc(Cl)ccc1O)c1ccccc1	–	100	–	84.6	–
C[C@@H](NC(=O)c1cc(Cl)ccc1O)c1ccc(Cl)cc1	–	100	–	31.1	–
O=C(Nc1ccc([N+](=O)[O-])cc1)c1cc(Cl)ccc1O	110	–	–	–	Activity [11]: 0.51%; inhibition at 5 µM [12]: > 90%; inhibition at 5 µM [13]: > 50%; fold change (FC) [14]: 137; inhibition at 50 µM [8]: 100%; inhibition at 5 µM [15]: > 50%; Activity [16]: 15.48%
O=C(NCc1ccc(Cl)cc1Cl)c1cc(Cl)ccc1O	1730	–	17.9	30.9	–
O=C(NCc1ccc(C(F)(F)F)cc1)c1cc(Cl)ccc1O	2590	–	9.2	23.9	–
C[C@H](NC(=O)c1cc(Cl)ccc1O)C(=O)Nc1ccc([N+](=O)[O-])cc1Cl	3850	–	26	100	–
O=C(Nc1cc([N+](=O)[O-])ccc1F)c1cc(Cl)ccc1O	310	100	26.2	8.1	–
O=C(Nc1ccc([N+](=O)[O-])c(Cl)c1)c1cc(Cl)ccc1O	1000	100	–	–	–
O=C(Cc1cc(Cl)ccc1O)Nc1ccc([N+](=O)[O-])cc1Cl	–	0	–	–	–
CN(Cc1ccc(F)cc1)C(=O)c1cc(Cl)ccc1O	–	0	–	–	–
C[C@@H](NC(=O)c1cc(Cl)ccc1O)c1ccc(F)cc1	3020	100	> 66.2	> 200	–

Continued, in another order:

IC50 [1] [nM]	SMILES	inhibition at 10 µM [2] [%]	selectivity ratio at 168 h [3]	CC50 at 48 h [4] [µM]	further results
2540	C[C@H](NC(=O)c1cc(Cl)ccc1O)c1ccccc1	100	78.5	199	–
2960	CC(C)[C@H](NC(=O)c1cc(Cl)ccc1O)C(=O)Nc1ccc(F)c(F)c1	–	32.1	95	–
3460	CC(C)(NC(=O)c1cc(Cl)ccc1O)c1ccc(F)cc1	100	> 57.8	> 200	–
3570	O=C(NCc1ccc(Cl)cc1)c1cc(Cl)ccc1O	–	7.6	27.1	–
3940	O=C(NCCc1ccc(F)cc1)c1cc(Cl)ccc1O	–	39.1	154	–
4920	O=C(Cc1cc(Cl)ccc1O)Nc1cc(F)cc(C(F)(F)F)c1	–	4.8	23.7	–
600	O=C(Nc1ccc([N+](=O)[O-])cc1Cl)c1cc(Cl)ccc1O [NICLOSAMIDE]	100	–	–	Activity [11]: 0.05%; IC50 [6]: 1220 nM; fold change (FC) [14]: 82; inhibition at 50 µM [8]: 100%; Activity [16]: 49.51%
6560	O=C(NCc1ccc([N+](=O)[O-])cc1)c1cc(Cl)ccc1O	–	26.7	175	–
5610	O=C(Nc1cc(F)cc(C(F)(F)F)c1)c1cccc(Cl)c1	–	6.9	38.6	–
670	CC(C)(C)OC(=O)CC[C@H](NC(=O)c1cc(Cl)ccc1O)C(=O)Nc1ccc([N+](=O)[O-])cc1Cl	–	34.2	22.9	–
9650	CS(=O)(=O)Nc1ccc(Cl)cc1C(=O)NCC(=O)Nc1ccc([N+](=O)[O-])cc1Cl	–	14.6	141	–
2400	O=C(NCc1cc(F)cc(C(F)(F)F)c1)c1cc(Cl)ccc1O	–	15.1	36.3	–
400	O=C(N[C@@H](Cc1ccccc1)C(=O)Nc1cc(C(F)(F)F)cc(C(F)(F)F)c1)c1cc(Cl)ccc1O	–	44.9	17.9	–
